# SR-BI uptake up – SR-BI HDL lipid transfer activation. CHO ldlA[mSR-BI] cells, DiI-HDL uptake fluorescence, 3 h; 100 = double the neutral-control signal. 320,000 tested, 0.096% active. activation, % at 12.5 µM. AID 504775;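 active means mean replicate activation of at least 60% and every replicate at or above 60%; inconclusive means mean or all-replicate condition met, but not both; inactive means mean below 60% and not all replicates reaching 60%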
#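 material = CHO ldlA[mSR-BI] cells | medium = Ham's F12 with 0.5% BSA, HEPES 25 mM, pH 7.4 | reagent = fluorescent DiI-HDL, 10 µg/mL final | compound dosing = single-point compound dose | incubation = 3 h, 37 °C | measured by = bottom-read fluorescence, 550/595 nm | measure = HDL uptake via cellular fluorescence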
# GSK3A inh – blocks human GSK-3 alpha kinase; P49840; ADP-Glo luminescence, 60 min; inhibition, % at 10 µM; 320,000 tested, 0.1% active; AID 2650;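 active means more than half of replicates show inhibition above 20%; inconclusive means some but at most half of replicates above 20% inhibition; inactive means no replicate shows inhibition above 20%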;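 further: GST-tagged GSK-3 alpha with peptide substrate and 25 µM ATP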
# GSK3B inh – inhibitors of human GSK3beta kinase; P49841; GST-GSK3beta kinase, ADP-Glo luminescence, 60 min; stronger effect = lower value; activity score (negative = inhibition), % at 10 µM; 300,000 tested, 0.038% active; AID 2097;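 active means more than half of replicate wells score below -50%, meaning over 50% inhibition versus plate controls; inconclusive means some replicates but at most half score below -50%; inactive means no replicate scores below -50%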
#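 test system = GST-tagged human GSK3beta kinase, cell-free | reagent = 25 µM ATP with peptide substrate | dosing = one dose of 10 µM per compound | schedule = 60 min reaction, RT | detection = luminescent ADP-Glo measurement of ADP formed | control set = DMSO neutral wells and GW8510 at 20 µM as positive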
# SR-BI DiI inh – blocks mouse SR-BI lipid uptake from DiI-HDL. Q61009. ldlA[mSR-BI] CHO cells, DiI-HDL uptake fluorescence, 3 h. inhibition, % at 12.5 µM. 320,000 tested, 0.96% active. AID 488896;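 active means mean replicate inhibition of at least 70% and a set share of replicates each scoring 70 or more; inconclusive means meets just one of the two criteria; inactive means fails both criteria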
# Target sequence (Q61009 whole entry, looked up): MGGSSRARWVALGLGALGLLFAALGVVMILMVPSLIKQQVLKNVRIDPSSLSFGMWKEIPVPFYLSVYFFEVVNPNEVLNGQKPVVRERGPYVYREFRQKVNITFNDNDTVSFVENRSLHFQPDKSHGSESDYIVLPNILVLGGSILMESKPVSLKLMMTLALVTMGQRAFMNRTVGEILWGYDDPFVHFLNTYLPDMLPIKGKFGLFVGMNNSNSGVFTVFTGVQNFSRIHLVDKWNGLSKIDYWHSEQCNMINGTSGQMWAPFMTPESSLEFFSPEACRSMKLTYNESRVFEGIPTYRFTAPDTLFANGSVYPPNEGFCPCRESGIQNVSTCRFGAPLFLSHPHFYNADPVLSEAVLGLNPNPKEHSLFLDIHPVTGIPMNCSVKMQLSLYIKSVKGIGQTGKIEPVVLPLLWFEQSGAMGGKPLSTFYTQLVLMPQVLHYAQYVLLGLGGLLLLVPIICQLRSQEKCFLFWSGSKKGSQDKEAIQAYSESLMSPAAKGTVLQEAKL
# CDK5 inh – inhibitors of human CDK5/p35 kinase | AID 488839 | 330,000 tested, 0.01% active | Q00535+Q15078 | inhibition, % at 10 µM | Recombinant CDK5/p35, ADP-Glo luminescence, 60 min;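 active means highest replicate inhibition of at least 50% and at least 75% of replicates reaching 50%; inconclusive means only one of the two criteria met; inactive means both criteria failed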
# Hits are given with their value; . = inactive; ? = inconclusive; / = no result shown. In the library only some 1.1% were active in any assay of this set; here they are far more common.
SMILES,SR-BI uptake up,GSK3A inh,GSK3B inh,SR-BI DiI inh,CDK5 inh
COc1cc2cccc(OC)c(=O)c2c(O)c1OC,.,.,.,.,.
COc1ccc(/C=N/Nc2cc(C)nc(-n3nc(C)cc3C)n2)cc1,.,.,.,.,.
CCOc1ccc(C(=O)Nc2ccc(N3CCN(C)CC3)cc2)cc1[N+](=O)[O-],.,.,.,.,.
COc1ccc(C(=O)Nc2ccc(N3CCOCC3)cc2)cc1S(=O)(=O)NC1CCCC1,.,.,.,76,.
COc1cc(C(=O)Nc2ccc(N3CCN(C(=O)c4ccc(C)cc4)CC3)cc2)cc(OC)c1OC,/,.,.,76,.
COc1ccc(NC(=O)c2cc(-c3ccco3)nc3ccccc23)cc1S(=O)(=O)N1CCOCC1,.,.,.,89,.
O=C(CSc1nnc2ccc(-c3ccccn3)nn12)N1CCCC1,/,/,/,/,.
Oc1cccc2oc(=S)[nH]c12,.,/,/,.,.
COc1ccc(C2CC(c3ccccc3)=NN2c2ccc(Cl)c(C(=O)O)c2)cc1 (configuration not stated),.,.,.,.,.
COc1ccccc1C(=O)O/N=C(\N)c1ccccn1,.,.,.,.,.
COc1ccc(CCn2c(=O)[nH]c3cc(C(=O)N4CCN(c5ccccn5)CC4)ccc3c2=O)cc1OC,.,.,.,81,.
COc1cc(NC(=O)c2cc(C(C)C)on2)c(OC)cc1Cl,.,.,.,82,.
COc1cccc(NC(=O)/C=C/c2ccccc2[N+](=O)[O-])c1,.,.,.,.,.
Cc1cc(N/N=C/c2ccc(O)cc2O)nc(-c2ccccc2O)n1,.,.,.,114,.
COc1cc(NC(=O)c2cc(C3CC3)on2)c(OC)cc1Cl,.,.,.,81,.
CC1CN(C2CCCCC2)C(=S)NC1=O (configuration not stated),.,/,/,.,.
COc1ccc(CN2CCn3ncc(C(=O)Nc4cc(C)cc(C)c4)c3C2=O)cc1,.,.,.,74,.
COc1ccc(C(C)=O)cc1COC(=O)c1ccc(C)c(S(=O)(=O)N2CCOCC2)c1,.,.,/,70,.
C=CCC1S/C(=N/N=C/c2cccs2)NC1=O (configuration not stated),.,.,.,.,.
CCC(=O)Nc1cccc(C2=NN(c3ccccc3)C(c3ccc(OC)cc3)C2)c1 (configuration not stated),.,.,.,70,.
COc1ccc(/C=N\NC(=O)c2cc(O)c(O)c(O)c2)cc1COc1ccc(C(=O)OCC(C)C)cc1,.,.,.,79,.
Cc1ccc(C(=O)NC2CC2)cc1S(=O)(=O)N1CCOCC1,.,.,/,.,.
COC(=O)c1ccc2c(c1)C(C)(C)C(/C=C/c1ccc(OC)c(OC)c1OC)=[N+]2C,.,.,.,105,.
CNc1nc(N/N=C/c2cc3c(cc2[N+](=O)[O-])OCO3)nc(Nc2ccccc2)n1,.,.,.,87,.
Cc1ccc(C(=O)NNC(=O)c2ccccc2O)cc1S(=O)(=O)N1CCCCC1,.,.,.,78.2,.
SMILES,SR-BI uptake up,GSK3A inh,GSK3B inh,SR-BI DiI inh,CDK5 inh
CN(Cc1nc2c(s1)CCCC2)C(=O)CCc1nnc(-c2ccc3c(c2)OCO3)o1,/,58,.,/,.
CCOc1ccc(/C=N/NC(=O)Cc2csc(Nc3cccc(C(F)(F)F)c3)n2)cc1,.,/,.,76.8,.
Cc1cc(Oc2ccc(=O)n(C)n2)nc(SCC(N)=O)n1,.,.,.,.,.
CCCCn1c(N)c(-c2nc3ccccc3o2)c2c([N+](=O)[O-])nn(C)c(=O)c21,.,.,.,.,.
Cc1nc(C)c(-c2nnc(-c3ccc(C(C)(C)C)cc3)o2)cc1C(=O)NN,.,.,.,81,.
CC1(C)SC2c3ccccc3C(=O)N2C1C(=O)O (configuration not stated),.,/,/,.,.
C[C@H](NC(=O)c1nc[nH]c1C(=O)N1CCNCC1)C(=O)OC(C)(C)C,.,.,.,.,.
COc1ccc(/C(C)=N/Nc2nc(C)cc(-c3ccccc3)n2)cc1,/,.,.,/,/
COc1ccc2c(c1)OC[C@H]1[C@H]2N2C(=O)c3cc(F)ccc3NC(=O)[C@@]2(C)[C@H]1c1ccccc1,.,.,/,.,.
N#Cc1ccc(NC(=O)Nc2ccc(Oc3ccc(NC(=O)Nc4ccc(C#N)cc4)cc3)cc2)cc1,.,.,.,87,.
